Assay results from ChEMBL document CHEMBL1275449, “Potent in vitro antifungal activities of naturally occurring acetylenic acids” (Antimicrob Agents Chemother, 2008).
The source made the active and inactive calls.

Experiments:
Type in all cases: functional, organism-based
[1] = system: Candida tropicalis; assay: Antifungal activity against Candida tropicalis ATCC 750 at 168.9 uM after 48 hrs by CLSI method
How it was run: (§1)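 Yeast suspensions made from 3-5 colonies off 24-72 h SD agar plates in saline. They were diluted by OD630 standard curve in RPMI 1640 (0.2% dextrose, 0.03% glutamine, 0.165 M MOPS, pH 7.0) to 1.5 × 10³ CFU/ml. Twofold dilutions (11 concentrations, 20% DMSO-saline) run in duplicate. OD530 read before and after 35°C, 48 h. Line values are top test concentrations; no-growth endpoints give MIC/MFC.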

[2] = system: Cryptococcus neoformans; assay: Antifungal activity against Cryptococcus neoformans ATCC 90113 at 168.9 uM after 72 hrs by CLSI method
How it was run: (§2)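 SD broth replaced RPMI because growth in RPMI was poor; other CLSI conditions were kept. Inoculum was 1.5 × 10³ CFU/ml from colonies on SD agar, checked by plating. Twofold serial dilutions (11 concentrations) in 20% DMSO-saline were tested in duplicate. OD530 was read before and after incubation at 35°C for 72 h. Percent growth gave IC50; the MIC is the lowest concentration with no detectable growth.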

[3] = system: Candida parapsilosis; assay: Antifungal activity against Candida parapsilosis ATCC 22019 at 168.9 uM after 48 hrs by CLSI method; how it was run: as §1
[4] = system: Aspergillus flavus; assay: Antifungal activity against Aspergillus flavus ATCC 204304 at 168.9 uM after 48 hrs by CLSI method
[5] = system: Candida albicans; assay: Antifungal activity against Candida albicans ATCC 14053 at 168.9 uM after 48 hrs by CLSI method
[6] = system: Pichia kudriavzevii; assay: Antifungal activity against Candida krusei ATCC 6258 at 168.9 uM after 48 hrs by CLSI method
How it was run: (§3)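 Candida inocula came from 24–72-h SD agar colonies suspended in saline. They were diluted by OD630 standard curve into RPMI 1640 (0.2% dextrose, 0.03% glutamine, 0.165 M MOPS, pH 7.0) to 1.5 × 10³ CFU/ml. Compounds were run as 11 twofold dilutions in 20% DMSO-saline, in duplicate, at 35°C for 48 h, with OD530 read before and after. Percent growth at the top concentration, IC50, MIC, and MFC (SD agar plating) were derived.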

[7] = system: Candida tropicalis; assay: Antifungal activity against Candida tropicalis ATCC 750 at 9.4 uM after 48 hrs by CLSI method
How it was run: (§4)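 Candida in CLSI broth microdilution. Saline colony suspension set to 1.5 × 10³ CFU/ml (final) in MOPS-buffered RPMI 1640, pH 7.0. Test agent given as twofold serial dilutions in 20% DMSO-saline, duplicate wells. 35°C for 48 h. Growth read as OD530 before and after incubation. Percent inhibition scored at the highest test concentration.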

[8] = system: Trichophyton mentagrophytes; assay: Antifungal activity against Trichophyton mentagrophytes ATCC 9533 at 9.4 uM after 5 days by CLSI method
How it was run: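 Trichophyton growth scraped from 1–6-week potato dextrose slants and filtered through Miracloth. Inoculum 2.7 × 10⁴ CFU/ml (final) in 5% Alamar blue-RPMI 1640 buffered with MOPS, pH 7.0. Duplicate twofold dilutions from 20% DMSO-saline. Incubated 35°C for 5 days. Fluorescence read at 544 nm excitation, 590 nm emission. Inhibition assessed at the highest test concentration.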

[9] = system: Aspergillus fumigatus; assay: Antifungal activity against Aspergillus fumigatus ATCC 204305 at 9.4 uM after 48 hrs by CLSI method
How it was run: (§5)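 Aspergillus growth on 1–6-week potato dextrose slants scraped and Miracloth-filtered. Inoculum sized by OD630 curve to 2.7 × 10⁴ CFU/ml (final) in 5% Alamar blue-RPMI 1640 (MOPS, pH 7.0). Duplicate twofold dilutions from 20% DMSO-saline. 35°C for 48 h. Fluorescence 544/590 nm read before and after. Percent inhibition taken at the highest test concentration.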

[10] = system: Aspergillus fumigatus; assay: Antifungal activity against Aspergillus fumigatus ATCC 90906 at 9.4 uM after 48 hrs by CLSI method; how it was run: as §5
[11] = system: Cryptococcus neoformans; assay: Antifungal activity against Cryptococcus neoformans ATCC 90113 at 187.7 uM after 72 hrs by CLSI method; how it was run: as §2
[12] = system: Candida albicans; assay: Antifungal activity against Candida albicans ATCC 32354 at 187.7 uM after 48 hrs by CLSI method; how it was run: as §3
[13] = system: Nakaseomyces glabratus; assay: Antifungal activity against Candida glabrata ATCC 90030 at 187.7 uM after 48 hrs by CLSI method; how it was run: as §3
[14] = system: Cryptococcus neoformans; assay: Antifungal activity against Cryptococcus neoformans ATCC 66031 at 169.8 uM after 72 hrs by CLSI method; how it was run: as §2
[15] = system: Candida albicans; assay: Antifungal activity against Candida albicans ATCC 32354 at 169.8 uM after 48 hrs by CLSI method; how it was run: as §3
[16] = system: Candida albicans; assay: Antifungal activity against Candida albicans ATCC 200955 at 169.8 uM after 48 hrs by CLSI method; how it was run: as §3
[17] = system: Candida albicans; assay: Antifungal activity against Fluconazole resistant Candida albicans isolate 1 at 198.1 uM after 48 hrs by CLSI method; how it was run: as §4
[18] = system: Aspergillus fumigatus; assay: Antifungal activity against Aspergillus fumigatus ATCC 90906 at 198.1 uM after 48 hrs by CLSI method

Measured: Activity

CCCCCC#CCC#CCC#CCC#CCCCC(=O)O
inactive: [1] | [2] | [3] | [4] | [5] | [6]

CC(=O)N1CCN(c2ccc(OCC3COC(Cn4ccnc4)(c4ccc(Cl)cc4Cl)O3)cc2)CC1 (stereo not drawn) [KETOCONAZOLE]
inactive: [7] | [8] | [9] | [10]

CCCCCCCCCCC#CCCCCC(=O)O
inactive: [11] | [12] | [13]

CCCCCCCCCCCCC#CCCCCC(=O)O [6-NONADECYNOIC ACID]
inactive: [14] | [15] | [16]

CCCCCCCCCC#CCCCCC(=O)O
inactive: [17] | [18]
